According to PMC11256359 (Biochemistry, 2024):
Numbering of substitutions follows the chain as printed.

Assays:
Type in all cases: binding
[1] = target: T1, hOTC (human ornithine transcarbamylase) (Homo sapiens, UniProt P00480); test: thermal shift assay; settings: 10 mM L-norvaline with carbamoyl phosphate present; 4 µM enzyme; storage buffer
T1 sequence (P00480 33-354): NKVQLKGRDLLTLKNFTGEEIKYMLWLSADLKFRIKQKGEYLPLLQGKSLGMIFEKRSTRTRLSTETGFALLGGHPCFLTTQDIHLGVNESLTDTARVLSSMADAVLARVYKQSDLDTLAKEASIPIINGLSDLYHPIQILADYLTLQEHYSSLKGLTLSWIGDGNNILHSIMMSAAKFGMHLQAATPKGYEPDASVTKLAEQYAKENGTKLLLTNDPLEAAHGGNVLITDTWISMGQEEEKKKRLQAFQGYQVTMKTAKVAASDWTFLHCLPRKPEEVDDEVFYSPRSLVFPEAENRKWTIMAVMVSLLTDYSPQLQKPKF

[2] = target: T1, hOTC (human ornithine transcarbamylase); test: microscale thermophoresis, label-free
[3] = target: T2, hOTC (human ornithine transcarbamylase) (Homo sapiens, UniProt P00480, D263A); test: microscale thermophoresis, label-free
T2 sequence (P00480 33-354 D263A): T1 sequence (P00480 33-354) with D231A
How it was run: (§1)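 His-tagged human OTC (WT or variants) expressed in BL21(DE3) Tuner cells with pGro7 chaperones and purified by one-step nickel chromatography. Ligand: substrate CP, serially diluted. Protein was diluted to 500 nM in 50 mM HEPES, 150 mM NaCl, 0.05% Tween, 2 mM EDTA, then mixed with CP to 250 nM final. Incubated ≥5 min at room temperature. Kd was measured by label-free MST on intrinsic tryptophan fluorescence.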

[4] = target: T3, hOTC (human ornithine transcarbamylase) (Homo sapiens, UniProt P00480, D263N); test: microscale thermophoresis, label-free
T3 sequence (P00480 33-354 D263N): T1 sequence (P00480 33-354) with D231N
How it was run: as §1

[5] = target: T4, hOTC (human ornithine transcarbamylase) (Homo sapiens, UniProt P00480, H107N); test: microscale thermophoresis, label-free
T4 sequence (P00480 33-354 H107N): T1 sequence (P00480 33-354) with H75N
How it was run: as §1

[6] = target: T5, hOTC (human ornithine transcarbamylase) (Homo sapiens, UniProt P00480, H302L); test: microscale thermophoresis, label-free
T5 sequence (P00480 33-354 H302L): T1 sequence (P00480 33-354) with H270L
How it was run: as §1

[7] = target: T6, hOTC (human ornithine transcarbamylase) (Homo sapiens, UniProt P00480, C303A); test: microscale thermophoresis, label-free
T6 sequence (P00480 33-354 C303A): T1 sequence (P00480 33-354) with C271A
How it was run: as §1

Tm increase relative to CP alone [1] | Kd [2] | Kd [3] | Kd [4] | Kd [5] | Kd [6] | Kd [7] | SMILES
2 °C |  |  |  |  |  |  | CCC[C@H](N)C(=O)O [NVA, L-norvaline]
 | 230 nM | 430 nM | 320 nM | 25000 nM | 110000 nM | 190 nM | NC(=O)OP(=O)(O)O [CP, carbamoyl phosphate]
